Activity calls are given as the source filed them. The calls are words filed in the database; no cut-off is given here.
Experiments:
[1] = biological target: T1, P2X purinoceptor 3 (Homo sapiens) (UniProt P56373); assay: Antagonist activity at recombinant human P2X3 receptor overexpressed in Xenopus oocytes assessed as inhibition of ATP-induced ion current at 10 uM preincubated for 20 mins followed by ATP induction by two-electrode voltage clamping method relative to control; format: cell-based
T1 sequence (whole entry): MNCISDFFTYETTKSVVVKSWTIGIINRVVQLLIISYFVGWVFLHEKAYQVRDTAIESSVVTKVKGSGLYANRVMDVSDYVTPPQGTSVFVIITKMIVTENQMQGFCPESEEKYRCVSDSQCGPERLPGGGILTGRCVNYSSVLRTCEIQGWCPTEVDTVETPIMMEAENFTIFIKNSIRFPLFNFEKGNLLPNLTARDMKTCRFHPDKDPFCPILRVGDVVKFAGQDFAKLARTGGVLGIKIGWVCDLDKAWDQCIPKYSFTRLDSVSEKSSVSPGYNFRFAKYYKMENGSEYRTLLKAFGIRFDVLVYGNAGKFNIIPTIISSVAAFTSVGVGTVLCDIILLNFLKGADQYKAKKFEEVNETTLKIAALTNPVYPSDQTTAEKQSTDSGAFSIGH
Summary of the method: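 Xenopus oocytes were microinjected with capped cRNA for human P2X3. Two-electrode voltage clamp recorded ion current evoked by 2 µM ATP. Test compound at 10 µM was scored as percent reduction of the ATP-induced current.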

[2] = biological target: T2, P2X purinoceptor 7 (Homo sapiens) (UniProt Q99572); assay: Competitive antagonist activity at recombinant human P2X7 receptor expressed in HEK293 cells assessed as inhibition of BzATP-induced intracellular ethidium bromide uptake at 0.1 to 1 uM after 2 hrs by fluorescence assay in presence of BzATP; format: cell-based
T2 sequence (whole entry): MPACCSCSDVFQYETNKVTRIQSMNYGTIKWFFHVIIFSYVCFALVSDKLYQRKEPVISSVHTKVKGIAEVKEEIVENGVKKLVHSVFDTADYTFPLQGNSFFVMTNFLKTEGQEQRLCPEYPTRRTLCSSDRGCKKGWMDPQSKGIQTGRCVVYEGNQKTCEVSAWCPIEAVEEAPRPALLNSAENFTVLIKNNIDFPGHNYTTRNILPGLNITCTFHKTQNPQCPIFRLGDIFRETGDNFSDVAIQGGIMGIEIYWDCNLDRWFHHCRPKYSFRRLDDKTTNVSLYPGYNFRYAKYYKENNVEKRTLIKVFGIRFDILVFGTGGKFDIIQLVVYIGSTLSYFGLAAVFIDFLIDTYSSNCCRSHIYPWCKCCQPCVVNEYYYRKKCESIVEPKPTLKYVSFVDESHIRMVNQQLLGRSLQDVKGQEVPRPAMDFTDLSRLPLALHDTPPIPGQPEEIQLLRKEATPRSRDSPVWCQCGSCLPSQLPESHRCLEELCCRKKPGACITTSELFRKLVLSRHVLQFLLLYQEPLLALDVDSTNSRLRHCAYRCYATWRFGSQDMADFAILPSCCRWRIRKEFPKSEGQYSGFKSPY
Summary of the method: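 HEK293 cells stably expressing recombinant human P2X7 were stimulated with BzATP, and ethidium ion accumulation was read as the measure of pore activity.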

[3] = biological target: T3, P2X purinoceptor 1 (Mus musculus) (UniProt P51576); assay: Antagonist activity at recombinant mouse P2X1 receptor overexpressed in Xenopus oocytes assessed as inhibition of ATP-induced ion current at 10 uM preincubated for 20 mins followed by ATP induction by two-electrode voltage clamping method relative to control; format: cell-based
T3 sequence (whole entry): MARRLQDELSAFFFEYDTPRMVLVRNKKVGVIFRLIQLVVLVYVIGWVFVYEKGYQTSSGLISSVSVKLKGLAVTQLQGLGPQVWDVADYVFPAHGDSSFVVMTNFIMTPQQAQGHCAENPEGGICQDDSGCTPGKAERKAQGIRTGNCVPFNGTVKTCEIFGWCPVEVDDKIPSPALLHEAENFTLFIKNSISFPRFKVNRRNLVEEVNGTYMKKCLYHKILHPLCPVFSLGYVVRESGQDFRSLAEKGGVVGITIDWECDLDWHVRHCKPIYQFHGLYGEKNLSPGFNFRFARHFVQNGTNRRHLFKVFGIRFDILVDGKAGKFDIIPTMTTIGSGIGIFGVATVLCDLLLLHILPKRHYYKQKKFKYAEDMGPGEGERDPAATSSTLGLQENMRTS
Summary of the method: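 Two-electrode voltage clamp on Xenopus oocytes expressing the receptor after cRNA microinjection. Current was evoked by 2 µM ATP, with test compound at 10 µM.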

Mus musculus = assay: Antiarthritic activity in CII-induced DBA/1J mouse arthritic model assessed as decrease in fibrosis at 50 mg/kg, ip measured 10 days post second CII booster by Hematoxylin and eosin staining relative to CII-treated control; format: functional, organism-based; set-up: dose 50 mg/kg
Summary of the method: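 Mouse type II collagen-induced arthritis; 50 mg/kg dosed by injection. Ankle histology was scored as cumulative arthritis injury scores against the vehicle-treated CII group.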

Q: What does the source list for `O=C1NC(=O)N(C2CCN(C(=O)c3ccc(Cl)c(C(F)(F)F)c3)CC2)C1Cc1ccc(OS(=O)(=O)c2cccc3cnccc23)cc1` (racemic)?
A: inhibition [1]: 5.05%; inhibition [2]: Active; inhibition [3]: 16%; Activity (Mus musculus): Active
